Series [1] is described as follows: Half life in monkey at 2 mg/kg, iv. More on the design: dose 2 mg/kg, route intravenous. Particulars: rhesus monkey, in vivo. The series is classed as ADME, organism-based, Macaca mulatta. An outline of the steps: (§1)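 Single intravenous dose of 2 mg/kg and single oral dose of 10 mg/kg, given separately, in rat, dog and monkey. Clearance and half-life taken from the iv arm; Cmax from the oral arm.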

The next series concerns the target Cytochrome P450 2C19 (Homo sapiens, UniProt P33261). As to the kind of experiment: Inhibition of CYP2C19 (unknown origin). It counts as ADME.
For series [2], the target named is T1, Prostaglandin D2 receptor (Homo sapiens, UniProt Q13258).
T1 sequence (Q13258 whole entry): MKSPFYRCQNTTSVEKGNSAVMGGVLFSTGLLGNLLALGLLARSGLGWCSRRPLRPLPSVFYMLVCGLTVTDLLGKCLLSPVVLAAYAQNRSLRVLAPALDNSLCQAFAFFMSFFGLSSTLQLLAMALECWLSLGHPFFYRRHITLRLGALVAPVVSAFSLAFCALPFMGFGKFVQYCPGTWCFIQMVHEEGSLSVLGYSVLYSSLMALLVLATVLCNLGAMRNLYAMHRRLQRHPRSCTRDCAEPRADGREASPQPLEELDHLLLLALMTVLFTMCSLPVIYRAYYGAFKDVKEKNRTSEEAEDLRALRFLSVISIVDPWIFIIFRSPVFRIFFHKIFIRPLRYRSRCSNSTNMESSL
As to the kind of experiment: Binding affinity to DP1 receptor (unknown origin) by FRET assay.

Series [3] relates to Mus musculus. As to the kind of experiment: Antiallergic activity in house dust mite-induced allergic airway disease BALB/c mouse model assessed as reduction in total cellularity in bronchoalveolar lavage fluid at 40 mg/kg, po after 72 hrs of HDM challenge. It counts as functional, organism-based. Set-up: dose 40 mg/kg. Particulars: Lung. Put shortly: (§2)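 BALB/c mice given house dust mite intratracheally via a catheter passed through the vocal cords. Test article 40 mg/kg orally once daily; dexamethasone 1 mg/kg ip once daily as reference. Total and differential BAL cells (eosinophils, macrophages, lymphocytes, neutrophils) counted 72 h after HDM challenge. Mean ± SEM, Mann–Whitney U test.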

The subject of series [4] is Ovis aries. As to the kind of experiment: Inhibition of Ascaris-induced airway bronchoconstriction in sheep assessed as inhibition of early phase allergic airway bronchoconstriction at 3 mg/kg, iv bid. It counts as functional, organism-based. Set-up: dose 3 mg/kg.
In series [5] the target is T2, Prostaglandin D2 receptor 2 (Homo sapiens, UniProt Q9Y5Y4).
T2 sequence (Q9Y5Y4 whole entry): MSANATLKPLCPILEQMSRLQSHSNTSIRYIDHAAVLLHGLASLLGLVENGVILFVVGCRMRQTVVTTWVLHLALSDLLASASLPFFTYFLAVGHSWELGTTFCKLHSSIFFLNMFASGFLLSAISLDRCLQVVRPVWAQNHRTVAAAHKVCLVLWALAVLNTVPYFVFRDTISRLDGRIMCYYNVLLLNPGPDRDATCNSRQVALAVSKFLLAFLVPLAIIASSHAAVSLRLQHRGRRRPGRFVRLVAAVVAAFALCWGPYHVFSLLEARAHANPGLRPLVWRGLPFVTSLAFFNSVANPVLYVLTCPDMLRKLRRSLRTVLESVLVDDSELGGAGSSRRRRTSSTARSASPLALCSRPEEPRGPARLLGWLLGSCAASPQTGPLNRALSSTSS
As to the kind of experiment: Binding affinity to human CRTH2 receptor. Put shortly:
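Competitive binding assay at human CRTH2, measuring displacement of tritium-labeled PGD2 by test compound; IC50 derived.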

The next series concerns the target Cytochrome P450 2C9 (Homo sapiens, UniProt P11712). As to the kind of experiment: Inhibition of CYP2C9 (unknown origin). It counts as ADME.
The next series deals with Salmonella typhimurium. As to the kind of experiment: Genotoxicity in Salmonella typhimurium by AMES test. The series is classed as toxicity, organism-based. Particulars: salmonella enterica subsp. enterica serovar typhimurium.
Series [6] concerns Ovis aries. As to the kind of experiment: Inhibition of Ascaris-induced airway bronchoconstriction in sheep assessed as inhibition of bronchoalveolar lavage fluid inflammation at 1 mg/kg, iv qd for 7 days. It counts as functional, organism-based. More on the design: dose 1 mg/kg. Particulars: Lung. Put shortly:
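Sheep given 1 mg/kg iv once daily for 7 days before Ascaris suum allergen challenge. Early and late responses read as airway resistance above baseline, compared with each animal's historical untreated values. After the AHR measurement, three bronchi per sheep were lavaged for cell counts.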

For another series, the target named is Cytochrome P450 3A4 (Homo sapiens, UniProt P08684). As to the kind of experiment: Inhibition of CYP3A4 (unknown origin). It counts as ADME.
Chain of Cytochrome P450 3A4 (P08684 whole entry): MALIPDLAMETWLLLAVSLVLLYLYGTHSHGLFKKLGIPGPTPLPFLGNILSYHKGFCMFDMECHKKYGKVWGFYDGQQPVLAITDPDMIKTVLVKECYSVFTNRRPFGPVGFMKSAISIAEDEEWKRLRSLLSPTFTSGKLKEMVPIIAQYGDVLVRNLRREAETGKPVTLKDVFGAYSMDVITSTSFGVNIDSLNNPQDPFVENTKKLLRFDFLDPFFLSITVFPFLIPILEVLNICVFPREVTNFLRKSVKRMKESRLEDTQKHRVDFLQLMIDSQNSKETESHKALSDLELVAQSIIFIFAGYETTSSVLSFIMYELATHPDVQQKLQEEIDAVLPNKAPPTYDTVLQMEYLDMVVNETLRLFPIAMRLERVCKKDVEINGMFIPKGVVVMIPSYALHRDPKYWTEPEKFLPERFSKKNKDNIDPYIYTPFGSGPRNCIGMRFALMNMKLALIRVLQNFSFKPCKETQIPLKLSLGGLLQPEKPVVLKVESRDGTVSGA
The test system of series [7] is Mus musculus. As to the kind of experiment: Antiallergic activity in house dust mite-induced allergic airway disease BALB/c mouse model assessed as reduction in neutrophil level in bronchoalveolar lavage fluid at 40 mg/kg, po after 72 hrs of HDM challenge. Particulars: Lung. It counts as functional, organism-based. More on the design: dose 40 mg/kg. An outline of the steps: as §2

A further series concerns the target T3, Cytochrome P450 2A6 (Homo sapiens, UniProt P11509).
T3 sequence (P11509 whole entry): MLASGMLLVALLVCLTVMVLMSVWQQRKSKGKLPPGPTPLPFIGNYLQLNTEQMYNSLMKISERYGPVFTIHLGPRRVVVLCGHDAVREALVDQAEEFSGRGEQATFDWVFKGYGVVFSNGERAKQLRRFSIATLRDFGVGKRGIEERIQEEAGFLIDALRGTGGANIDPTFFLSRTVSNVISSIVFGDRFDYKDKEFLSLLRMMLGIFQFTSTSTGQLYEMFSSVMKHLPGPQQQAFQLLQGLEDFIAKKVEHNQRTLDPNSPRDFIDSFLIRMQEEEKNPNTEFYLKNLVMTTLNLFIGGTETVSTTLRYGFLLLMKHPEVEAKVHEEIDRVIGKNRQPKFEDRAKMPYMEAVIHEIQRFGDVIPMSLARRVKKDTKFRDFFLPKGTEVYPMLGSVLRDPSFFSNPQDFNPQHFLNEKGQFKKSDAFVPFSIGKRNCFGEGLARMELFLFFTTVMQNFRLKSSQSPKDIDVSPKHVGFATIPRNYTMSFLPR
As to the kind of experiment: Inhibition of CYP2A6 (unknown origin). It counts as ADME.

In series [8] the test system is Mus musculus. As to the kind of experiment: Antiallergic activity in house dust mite-induced allergic airway disease BALB/c mouse model assessed as reduction in airway inflammation at 40 mg/kg, po qd after 17 days. It counts as functional, organism-based. Set-up: dose 40 mg/kg. Put shortly: as §2
The test system of the next series is Cavia porcellus. As to the kind of experiment: Antiallergic activity in ovalbumin-induced allergic lung inflammation Hartley guinea pig model assessed as eosinophil level in bronchoalveolar lavage fluid at 20 mg/kg, po administered 1 hr before and 6 hrs after ovalbumin challenge after 24 hrs. It counts as functional, organism-based. Set-up: dose 20 mg/kg. An outline of the steps:
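Female Hartley guinea pigs (375–425 g) sensitized ip on days 1 and 5 with 100 μg OVA plus 100 mg aluminum hydroxide in PBS, then challenged on day 15 with aerosolized 0.01% OVA for 60 min. Dosed orally 1 h before and 6 h after challenge; vehicle was Tween 80 in cherry syrup. On day 16, lungs lavaged with 2 × 10 mL PBS. Total cells counted by hemocytometer; differentials from stained cytospins. Unpaired t test.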

Series [9] relates to Ovis aries. As to the kind of experiment: Inhibition of allergen-induced mucociliary clearance in sheep assessed as tracheal mucus velocity at 3 mg/kg, iv measured at 8 hrs (reference value: 47%). The series is classed as functional. Particulars: Trachea. An outline of the steps:
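Five sheep received 3 mg/kg iv around allergen challenge. Tracheal mucus velocity measured at 4 h and 8 h and expressed as % of baseline.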

Series [10] can be described thus: Oral bioavailability in monkey at 10 mg/kg. The series is classed as ADME, organism-based, Macaca mulatta. Particulars: rhesus monkey, in vivo.
A short description of series [11]: Volume of distribution at steady state in rat at 2 mg/kg, iv. It counts as ADME, organism-based. Set-up: dose 2 mg/kg, route intravenous. Particulars: in vivo, read-out: Vdss.
The test system of series [12] is Mus musculus. As to the kind of experiment: Antiallergic activity in house dust mite-induced allergic airway disease BALB/c mouse model assessed as reduction in macrophage level in bronchoalveolar lavage fluid at 40 mg/kg, po after 72 hrs of HDM challenge. The series is classed as functional, organism-based. Set-up: dose 40 mg/kg. Particulars: Lung. Put shortly:
as §2

Series [13] is described as follows: Volume of distribution at steady state in monkey at 2 mg/kg, iv. The series is classed as ADME, organism-based, Macaca mulatta. Set-up: dose 2 mg/kg, route intravenous. Particulars: rhesus monkey, in vivo, read-out: Vdss.
Series [14] can be described thus: Clearance in monkey at 2 mg/kg, iv. More on the design: dose 2 mg/kg, route intravenous. It counts as ADME, organism-based, Macaca mulatta. Particulars: rhesus monkey, in vivo. An outline of the steps: as §1

The source of these data is ChEMBL document CHEMBL3232705, “Discovery of isoquinolinone indole acetic acids as antagonists of chemoattractant receptor homologous molecule expressed on Th2 cells (CRTH2) for the treatment of allergic inflammatory diseases” (J Med Chem, 2014).

Active and inactive are the calls of the source. Bounds are passed on as bounds.

Chain of Cytochrome P450 2C9 (P11712 whole entry): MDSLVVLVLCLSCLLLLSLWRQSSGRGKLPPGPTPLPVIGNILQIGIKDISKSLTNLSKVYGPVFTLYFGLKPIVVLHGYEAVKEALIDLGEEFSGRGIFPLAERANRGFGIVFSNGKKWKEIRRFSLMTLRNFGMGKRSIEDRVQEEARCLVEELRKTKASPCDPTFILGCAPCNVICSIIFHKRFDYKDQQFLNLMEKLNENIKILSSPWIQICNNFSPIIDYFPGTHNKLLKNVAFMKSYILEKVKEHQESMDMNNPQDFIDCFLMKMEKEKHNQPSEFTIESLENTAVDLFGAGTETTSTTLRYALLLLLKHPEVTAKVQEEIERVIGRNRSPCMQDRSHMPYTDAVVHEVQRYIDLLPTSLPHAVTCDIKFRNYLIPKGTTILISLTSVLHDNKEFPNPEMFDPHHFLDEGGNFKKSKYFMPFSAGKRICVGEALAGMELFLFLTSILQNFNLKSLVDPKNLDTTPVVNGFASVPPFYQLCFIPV
Chain of Cytochrome P450 2C19 (P33261 whole entry): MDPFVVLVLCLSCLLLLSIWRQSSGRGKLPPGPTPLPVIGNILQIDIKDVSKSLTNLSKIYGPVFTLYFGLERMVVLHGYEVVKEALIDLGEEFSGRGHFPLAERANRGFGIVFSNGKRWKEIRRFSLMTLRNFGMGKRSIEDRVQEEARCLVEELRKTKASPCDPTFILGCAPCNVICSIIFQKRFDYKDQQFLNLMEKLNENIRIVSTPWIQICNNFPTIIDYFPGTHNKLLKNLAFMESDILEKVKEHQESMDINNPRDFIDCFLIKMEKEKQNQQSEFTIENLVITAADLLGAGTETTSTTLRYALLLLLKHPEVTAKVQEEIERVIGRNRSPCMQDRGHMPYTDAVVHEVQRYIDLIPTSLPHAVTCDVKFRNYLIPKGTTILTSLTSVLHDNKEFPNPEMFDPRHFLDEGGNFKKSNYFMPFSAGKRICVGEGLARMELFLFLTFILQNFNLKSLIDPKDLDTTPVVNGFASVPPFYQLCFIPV

As to `Cc1c(-c2cn(C(C)C)c(=O)c3ccccc23)c2cc(F)ccc2n1CC(=O)O`, in series [1], the half-life is 4.1 h. The 50% inhibitory concentration (IC50) against Cytochrome P450 2C19 is above 100 µM; in series [2], 16 µM; in series [5] it was 0.0014 µM; against Cytochrome P450 2C9, 55 µM; on Cytochrome P450 3A4, above 100 µM; against Cytochrome P450 2A6, above 100 µM. Besides, the inhibition result in the series with Mus musculus [3], in the series with Ovis aries [6], with Mus musculus [7], in the series on Mus musculus [8] and with Cavia porcellus was “Active” throughout. The inhibition entry with Ovis aries [4] and with Mus musculus [12] was “inactive” each time. Moreover, the Activity result in the series on Salmonella typhimurium is listed as “Non-toxic”. Also, the inhibition in vivo at 3 mg/kg with Ovis aries [9] came to 98%. The same molecule registered a bioavailability in series [10] of 69%. Besides, the Vd in [11] amounted to 1.2 L/kg; in [13], 0.95 L/kg. This molecule showed a clearance in [14] of 6.1 mL/min/kg.

Usually half-life stands for the time needed for the level to fall by half in the phase considered. The IC50 is the concentration at which inhibition is half-maximal. Broadly, the inhibition in vivo is the share of the control response that was lost under treatment. As usually defined, the bioavailability is dose-corrected exposure relative to a reference, in per cent. As usually defined, the clearance is a measure of how efficiently the substance is removed, as volume per time.
